# High-throughput results from PubChem BioAssay.
# PGC1a acetyl up: compounds raising PGC1a acetylation signal, primary screen, PGC1a modulator project, cell-based, U2OS, AlphaScreen, signal-increasing mode; actives 0.21% (n = 350,000); AID 651723, 2012; activation, % at 15.6 µM; overnight;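 active = every replicate reaching activation of at least 50%, whatever the mean replicate activation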;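 note: hits raise the AlphaScreen acetylation signal above neutral controls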
#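 detection = AlphaScreen lysate read | assay system = U2OS cells expressing flag-PGC1a plus GCN5 | input = 7000 cells/well | dosing = one concentration | times = compound overnight at 37 °C, each detection step 1 h RT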
# * marks the source's active call; other numbers are inactive results. This is one part of a sample in which hits are shown more often than they occur.
SMILES,PGC1a acetyl up
CC(C)(C)c1ccc2c(c1)OC(C(=O)N/N=C/c1ccc([N+](=O)[O-])o1)CO2 (stereo not drawn),165*
C[C@H](CO)N1C[C@H](C)[C@H](CN(C)C(=O)C2CCCCC2)Oc2cc(-c3ccccc3)ccc2S1(=O)=O,63*
COc1ccc(CN(C)C[C@@H]2Oc3ccc(NS(=O)(=O)c4c(C)noc4C)cc3C(=O)N([C@@H](C)CO)C[C@@H]2C)cc1,-56
COc1ccccc1-c1ccc([C@@H]2[C@H](CO)N(C(C)=O)C23CN(C(C)=O)C3)cc1,-58
CO[C@H]1CN(C)C(=O)c2cc(NC(=O)NC(C)C)ccc2OC[C@H](C)N(Cc2ccc(-c3ccccn3)cc2)C[C@@H]1C,-62
O=C(CCl)NCc1cc(-c2ccc(Cl)cc2)no1,52*
CCOC(=O)c1c2c(n(C)c1C)C(=O)C(=O)c1ccc(Br)cc1-2,83*
O=C1/C(=C\c2ccco2)SC(=S)N1Cc1ccccc1,-41
O=C(N/N=C/c1ccc([N+](=O)[O-])o1)c1ccc(O)cc1,64*
COc1ccc(C)cc1NC(=O)C1CCCN(S(=O)(=O)c2cccs2)C1 (stereo not drawn),-44
COc1ccccc1CN=Cc1[nH]c2ccc(Br)c(Cl)c2c1O,52*
CCOc1ccc(Nc2ncnc3ccc([N+](=O)[O-])cc23)cc1,-50
Cc1cccc(S(=O)(=O)N(C)C[C@@H]2OCc3cn(nn3)CCCC(=O)N([C@H](C)CO)C[C@H]2C)c1,-52
Cn1nc(-c2ccccc2F)c2cc(C(=O)N3CCN(C(=O)c4ccco4)CC3)sc21,82*
O=C(O)c1cc(-c2ccc3c(c2)OCO3)nc2ccccc12,93*
COC(=O)c1ccc(CSc2nc3c(cnn3-c3ccc(Cl)cc3)c(=O)[nH]2)o1,-53
CCOc1ccc(N2CC(C(=O)Nc3ccc(S(=O)(=O)NCC4CCCO4)cc3)CC2=O)cc1 (stereo not drawn),-56
C[C@H](CO)N1C[C@H](C)[C@H](CN(C)S(=O)(=O)c2ccccc2C#N)OCc2cnnn2CCCC1=O,-41
C=C1C(=O)[C@]23C[C@H]1CCC2[C@]1(C)CCC[C@@](C)(C(=O)O)C1C[C@@H]3O (stereo partly drawn),-47
O=C(O)/C=C/c1cnc[nH]1,-106
CC(=O)N(CCC(Cc1ccccc1)c1ccc2c(c1)OCO2)Cc1ccccc1F (stereo not drawn),-40
CN(C)CCNc1oc(COc2ccc(-c3ccccc3)cc2)nc1C#N,-58
O=C1C2C3CCC(C3)C2C(=O)N1CNc1ccc(F)cc1 (stereo not drawn),-47
Oc1ccc(C=Nc2ccc(N3CCOCC3)cc2)c(O)c1,-64
NCC[C@H]1CC[C@@H](NC(=O)C2CCCCC2)[C@@H](CO)O1,-56
SMILES,PGC1a acetyl up
Cc1cc(C)nc(SCC(=O)OCN2C(=O)c3ccccc3C2=O)n1,67*
CO[C@H]1CN(C)C(=O)c2ccc(NC(=O)Nc3ccccc3F)cc2OC[C@@H](C)NC[C@@H]1C,-49
CCc1c(C)nc(N)nc1Cl,-47
O=C1CCCc2ccccc2N1Cc1ccc(Cl)cc1Cl,-56
CCCc1ccc(C(O)c2ncc(-c3cccc(F)c3)[nH]2)cc1 (stereo not drawn),-43
CSc1nc(SC)c2c3c(oc2n1)COC(C)(C)C3,58*
COc1cc(NC(=O)CCN2CCN(C)CC2)cc(OC)c1,-50
Fc1ccc(CN(Cc2ccccc2)C(c2cccs2)c2nnnn2C2CCCCC2)cc1 (stereo not drawn),-42
COc1ccc2nc(N3CCCC(C(=O)NCCCN4CCN(C)CC4)C3)sc2c1 (stereo not drawn),-70
CC(C)(C)c1ccc(CCC2OCC(C[N+]3(C)CCOCC3)O2)cc1 (stereo not drawn),-73
CN1CC=C2C(C#N)=C(N)C(C#N)(C#N)C(CCc3ccccc3)C2C1 (stereo not drawn),-45
COCCCNC(=O)c1ccc(CSCc2ccc(C)cc2)o1,-46
CCOCCCNC(=O)C1CCN(C(=O)Nc2ccc(C)cc2)CC1,-45
CCN1CCN(C(=O)c2c(-c3c(F)cccc3Cl)noc2C)CC1,71*
CN(C)S(=O)(=O)N1CCC(Cc2ccccc2)CC1,62*
COc1ccc(C#Cc2cnc3c(c2)C(=O)N([C@H](C)CO)C[C@H](C)[C@H](CN(C)S(=O)(=O)c2cccc(F)c2)O3)cc1OC,123*
O=S(=O)(/C(=C\c1ccc(C(F)(F)F)cc1)c1nc2ccccc2[nH]1)c1ccccc1,-60
Cc1cccc(NS(=O)(=O)c2ccc(NC(=O)CN(c3cc([N+](=O)[O-])ccc3C)S(C)(=O)=O)cc2)c1,378*
O=C1/C(=C/c2ccncc2)CCC/C1=C\c1ccncc1,-78
C=C1C(=O)O[C@H]2[C@@H]1CC/C(CO)=C\CC[C@@]1(C)O[C@@H]21,61*
O=C(Cc1ccccn1)N[C@H]1CC[C@H](CCn2cc(-c3ccccc3)nn2)O[C@@H]1CO,76*
O=C1CN(C(=O)Cn2ncc(Cl)c(Cl)c2=O)c2ccccc2N1,74*
COc1cccc(C(=O)/C=C/c2ccc(OCC#N)c(OC)c2)c1,183*
O=C(CSc1nc(O)cc(=O)n1-c1ccccc1)N1CCCCC1,-44
C=CCN1C(=O)N(/C=C/C)c2cccc3cccc1c23,60*
SMILES,PGC1a acetyl up
CC(C)(C)c1ccc(NC(=O)N2CCCN(c3ccc([N+](=O)[O-])cn3)CC2)cc1,186*
CC(C)(C)OC(=O)NC(Cc1ccccc1)C(=O)NCCCC(=O)O (stereo not drawn),-43
CC(C)(C)NS(=O)(=O)c1ccc(-c2csnn2)s1,-61
O=C1CCCC(O)=C1N=Nc1ccc2c(c1)OCO2,-47
N#Cc1cc2c(=O)n3ccccc3nc2n(Cc2cccnc2)c1=O,-49
O=C(c1ccccc1Cl)N1CCNCC1,-67
COc1ccc(C(=C(CC(=O)O)C(=O)OC(C)(C)C)c2cc(OC)c(OC)c(OC)c2)cc1OC,-47
CC(C)NC(=O)Nc1ccc2c(c1)C(=O)N([C@@H](C)CO)C[C@@H](C)[C@H](CN(C)C(=O)NC(C)C)OCCCC[C@@H](C)O2,-49
COc1ccc(S(=O)(=O)Nc2ccc3c(c2)C(=O)N([C@H](C)CO)C[C@H](C)[C@H](CN(C)S(=O)(=O)c2cn(C)cn2)OCCCC[C@@H](C)O3)cc1,-55
COc1cc(Cl)c(S(=O)(=O)N2CC(C)OC(C)C2)cc1Cl (stereo not drawn),89*
CCSC1=N/C(=C\c2ccccc2)C(=O)N1c1ccc(OC)cc1,-51
O=C(COC(=O)Cc1ccc(S(=O)(=O)N2CCOCC2)s1)NCCc1ccccc1,-41
O=C(O)CCCC(=O)Nc1ccc(Br)cc1C(=O)O,50*
COc1ccc(S(=O)(=O)N[C@@H]2CC[C@H](CCNC(=O)c3ccccc3F)O[C@H]2CO)cc1,-43
COC(=O)c1ccc2c(c1)C(C)(C)C(/C=C/c1ccc(O)cc1)=[N+]2C,59*
C[C@@H]1CN([C@H](C)CO)C(=O)c2cc(NS(C)(=O)=O)ccc2O[C@@H]1CN(C)S(=O)(=O)c1ccc(Cl)cc1,-42
C[C@@H]1CN([C@@H](C)CO)C(=O)c2cc(NC(=O)Nc3cccc4ccccc34)ccc2O[C@@H](C)CCCCO[C@H]1CN(C)C(=O)NC1CCCCC1,-42
O=C(CCNC(=O)C1CCN(S(=O)(=O)c2ccc(F)cc2)CC1)NCc1ccccc1Cl,64*
CC(C)(C)NC(=O)Cn1nnc(-c2ccc(OCc3c(F)cccc3Cl)cc2)n1,66*
CC(=O)Nc1ccc(OS(=O)(=O)c2ccc(C)cc2C)cc1,-48
